RGS4 inh: human RGS4 inhibition; P49798; HEK293 M3R/RGS4 inducible, Fluo-4 calcium flux; stronger effect = higher value; triggered by carbachol at its EC20; B-score at 10 µM; hit rate 0.45% among 310,000; AID 463165;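 active = B-score, a plate-corrected calcium signal, over three deviations above library mean, with baseline fluorescence within five deviations of library mean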;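 note: RGS4 expression induced by doxycycline in cells with stable M3 receptor; B-score is computed from the integrated fluorescence ratio over baseline after carbachol; higher B-score means a larger calcium signal and so more RGS4 inhibition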
Target sequence (P49798 whole entry, looked up): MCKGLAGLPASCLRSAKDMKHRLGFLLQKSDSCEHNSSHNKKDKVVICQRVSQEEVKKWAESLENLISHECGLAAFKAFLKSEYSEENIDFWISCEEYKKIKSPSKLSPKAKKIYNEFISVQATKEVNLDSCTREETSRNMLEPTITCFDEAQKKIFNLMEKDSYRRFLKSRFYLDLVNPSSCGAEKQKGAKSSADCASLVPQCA
MrgX1 antag: human MrgX1 receptor antagonism, primary screen; Q96LB2; MRGX1-HEK293 calcium flux, Fluo-4, BAM8-22 antagonism; stronger effect = lower value; B-score at 10 µM; hit rate 1.3% among 310,000;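 active = calcium-response B-score plate-corrected more than 3 library SD below zero, starting fluorescence within 5 deviations, no agonist response on first addition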;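 note: peak minus trough fluorescence over baseline after final BAM8-22 challenge near maximal dose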
Target sequence (Q96LB2 whole entry, looked up): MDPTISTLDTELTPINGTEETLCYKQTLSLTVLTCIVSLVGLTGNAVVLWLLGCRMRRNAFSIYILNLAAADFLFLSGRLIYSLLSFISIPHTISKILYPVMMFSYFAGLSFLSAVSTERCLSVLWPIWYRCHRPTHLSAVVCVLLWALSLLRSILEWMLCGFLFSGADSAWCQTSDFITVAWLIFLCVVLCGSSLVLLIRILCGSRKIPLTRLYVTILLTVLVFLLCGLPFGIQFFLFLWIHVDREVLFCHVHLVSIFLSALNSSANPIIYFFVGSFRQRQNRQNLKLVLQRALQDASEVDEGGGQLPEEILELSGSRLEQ
Kir21 block: blocks the mouse Kir2.1 inward-rectifier potassium channel. P35561. HEK293-Kir2.1, FluxOR thallium flux fluorescence; stronger effect = lower value. B-score at 10 µM. hit rate 0.85% among 310,000;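 active = fluorescence ratio B-score at or below minus 3 SD of library scores, with starting-brightness B-score within 2 SD, cut at about -4.2 in these data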;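 note: channel flux triggered by added potassium and thallium sulfate stimulus; B-score of peak minus minimum fluorescence over baseline after thallium stimulus; more negative B-score means stronger Kir2.1 block with less thallium influx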
MrgX1 ag: activates human MrgX1 receptor signaling. Q96LB2. MrgX1-HEK293 cells, Fluo-4 calcium fluorescence, agonist mode; stronger effect = higher value. B-score at 10 µM. hit rate 0.44% among 310,000. AID 588627;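 active = calcium response B-score plate-corrected fluorescence ratio at least 3 library SD, with starting fluorescence B-score inside 5 SD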
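System: HEK293 cells stably expressing human MrgX1 receptor; Dosing: test compound in the initial addition of three; Schedule: overnight plating, then 30 min 37 °C plus 30 min room-temperature dye loading; Detection: kinetic calcium dye fluorescence, Fluo-4 NW; Controls: per-plate positive and negative controls for Z′ factor.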
MrgX1 PAM: allosterically activates human MrgX1 receptor signaling. Q96LB2. MrgX1-HEK293, Fluo-4 calcium flux, FDSS; stronger effect = higher value. B-score at 10 µM. hit rate 0.63% among 310,000;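 active = plate-corrected calcium response at least 3 library SD above typical, normal starting fluorescence, not activating the receptor alone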;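 note: compound read alongside a low EC10 to EC30 dose of BAM8-22 agonist; peak minus trough fluorescence over baseline measured at the second addition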
RGS4 act: RGS4 potentiation or activation; hit rate 0.92% among 310,000; HEK293 M3R/inducible RGS4, carbachol calcium flux Fluo4; stronger effect = lower value; AID 463111; B-score at 10 µM;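 active = B-score of the integrated calcium signal more than 4 SD below the library mean, with starting fluorescence not abnormally high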;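 note: negative B-score means reduced calcium response which marks RGS4 activation or potentiation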
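Material: Inducible-RGS4 HEK293 cells carrying M3 receptor; also added: carbachol at ECmax as muscarinic agonist stimulus; incubation: compound preincubation 20 min at room temperature before agonist; signal: Fluo4-AM (2 µM) calcium-flux fluorescence, kinetic read; measure: integrated calcium ratio converted to B score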
RGS4 block valid: RGS4 inhibitor validation; shares compounds with RGS4 inh; HEK293 M3R/RGS4, carbachol calcium Fluo-4 fluorescence; carbachol added at its EC20; 0 = buffer wells, 100 = carbachol control; calcium response, % at 10 µM; hit rate 65% among 1,700; AID 492999;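 active = duplicate-averaged calcium response above the buffer-only control mean plus 5 SD of those controls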;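 note: integrated fluorescence ratio F max minus min over baseline F0; higher response in RGS4-induced cells means RGS4 inhibition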
RGS4 uninduced: checks RGS4 inhibitor effects in non-induced HEK293 M3R cells | shares compounds with RGS4 inh | carbachol calcium Fluo-4; submaximal (EC20) carbachol stimulus; buffer wells 0%, carbachol control wells 100% | activity (percent), % at 10 µM | hit rate 20% among 1,900 | AID 493000; call rule not given here;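 note: RGS4 induction absent so cells express M3R without RGS4; higher means more calcium signal and flags a non-specific hit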
M3R basal Ca ctr: signal in non-induced cells without carbachol, RGS4 inhibitor counter-screen. shares compounds with RGS4 inh. HEK293 M3R/RGS4 non-induced, Fluo-4 calcium, no carbachol; normalised: buffer wells 0%, carbachol wells 100%. calcium response (agonist-mode artifact), % at 10 µM. hit rate 22% among 1,900;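 active = duplicate-averaged calcium rise in uninduced cells above buffer wells' mean plus 5 SD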
Numbers without * were called inactive; i = inactive; nt = no result given. In the library only some 4.1% were active in any assay of this set; here they are far more common.

SMILES	RGS4 inh	MrgX1 antag	Kir21 block	MrgX1 ag	MrgX1 PAM	RGS4 act	RGS4 block valid	RGS4 uninduced	M3R basal Ca ctr
COc1ccc(Nc2nc(N)nc(CSc3nnc(C)s3)n2)cc1	i	i	0.21	i	i	i	i	i	i
COc1ccc(/C=N\NC(=O)C2C(=O)NCC2c2ccccc2)cc1O (stereo unspecified)	i	i	0.88	i	i	i	nt	nt	nt
CCOn1c(=O)c(-c2ccc(OC)c(OC)c2)[n+]([O-])c2ccccc21	i	i	0	i	i	i	i	i	i
Fc1ccc(C2N(c3ccccc3)C(=S)N3CCCN23)cc1 (stereo unspecified)	i	i	-2.7	i	i	i	nt	nt	nt
Cc1ccc(SC(CC(=O)c2ccc(F)cc2)C(=O)O)cc1 (stereo unspecified)	i	i	0.05	i	i	i	nt	i	i
COCCNC(=O)C(c1ccc(Cl)cc1)N(Cc1ccco1)C(=O)CCC(=O)Nc1ccccn1 (stereo unspecified)	i	i	-2.2	i	i	i	nt	nt	nt
CCOC(=O)C1CCN(Cc2cc(=O)oc3cc(C)ccc23)CC1	5.5*	i	-0.74	i	i	i	i	i	i
CC(/C=N/NC(=O)c1n[nH]c2c1CCC2)=C\c1ccccc1	i	i	1.3	i	i	i	i	i	i
Cc1cc(C)c(C#N)c(Sc2nnnn2-c2ccccc2)n1	i	i	-2	i	i	i	nt	nt	nt
CCN(CC)S(=O)(=O)c1cc(C(=O)Oc2cccc(-c3cnc4ccccc4n3)c2)ccc1Br	i	i	-1.6	i	i	i	nt	nt	nt
CN1CCN(c2ccccc2NC(=O)c2ccc(-c3ccc(Br)cc3)o2)CC1	i	i	0.15	i	i	i	nt	nt	nt
CNc1nc(N)c([N+](=O)[O-])c(Nc2ccccc2OC)n1	11*	i	0.77	i	i	i	12%*	44%*	i
CCO[C@@H]1OC(C(=O)N2CCOCC2)=C[C@H](c2ccc(Br)cc2)[C@H]1CCCO	i	i	0.04	i	i	i	nt	nt	nt
O=C(O)c1ccc(Nc2nc3ccccc3nc2NS(=O)(=O)c2ccc(F)cc2)cc1	i	i	2.4	i	i	i	nt	nt	nt
O=C(NCCCC1CCCC1)C1CCC(=O)N(Cc2cccc(C(F)(F)F)c2)C1 (stereo unspecified)	i	i	-2	i	i	i	nt	nt	nt
COC(=O)C1=C(C)N(Cc2ccco2)C(=O)N[C@@H]1c1ccc(Br)cc1	i	i	0.08	i	i	i	nt	nt	nt
Cc1cc(C)c(NC(=O)Cn2c([N+](=O)[O-])cnc2C)c(C)c1	i	i	0.91	i	i	i	nt	nt	nt
c1ccc(CNc2nc(-c3ccccc3)nc3ccccc23)cc1	i	i	-0.99	i	i	i	nt	nt	nt
COc1cccc(/C=N/NC(=O)CSc2ccccc2C)c1O	5.9*	i	-2.5	i	i	i	64%*	i	i
COc1ccc(C2=NN(CN3C(=O)C(=O)c4ccccc43)C(c3ccc(OC)cc3)C2)cc1 (stereo unspecified)	i	i	-0.81	i	i	i	nt	35%*	i
CC(C)(C)c1ccc(-c2nc(NCc3cccnc3)c3ccccc3n2)cc1	8.6*	i	1.5	i	i	i	18%*	i	i
CN(C)c1ccc(C(=O)OCC(=O)N2CCCC2)cc1	i	i	0.95	i	i	i	nt	nt	nt
Cc1ccc(S(=O)(=O)/N=C2/NC(=O)/C(=C/c3ccncc3)S2)cc1	4.9*	i	-3.5	i	i	i	16%*	i	i
CCNCCOC(c1ccccc1)c1ccccc1	i	i	-1.2	i	i	i	nt	nt	nt
Cc1ccc(-c2[nH]nc(N)c2N=Nc2ccccc2C)cc1	10*	i	1.5	i	i	i	i	i	i
SMILES	RGS4 inh	MrgX1 antag	Kir21 block	MrgX1 ag	MrgX1 PAM	RGS4 act	RGS4 block valid	RGS4 uninduced	M3R basal Ca ctr
O=C(CCN1CCOCC1)c1ccc(Cl)cc1	12*	i	1.4	i	i	i	17%*	56%*	25%*
CC(=O)N1CC(=O)N=C1SCC(=O)Nc1nc(C)c(-c2ccccc2)s1	i	i	-2.3	i	i	i	i	i	i
CCc1cc(-c2[nH]ncc2-c2ccc([N+](=O)[O-])cc2)c(O)cc1OC	12*	i	0.31	i	26*	i	34%*	i	i
CC1CCN(c2c(NCC3CCC(C(=O)NCc4ccccc4)CC3)c(=O)c2=O)CC1 (stereo unspecified)	i	i	-0.24	i	i	i	nt	i	i
CCC(=O)OCCNc1cc(Sc2nccn2C)c2nonc2c1[N+](=O)[O-]	i	i	-2	i	i	i	nt	i	i
O=C(CCn1c(=O)sc2ccccc21)Nc1nc2ccccc2s1	i	i	-0.02	i	i	i	nt	nt	nt
CCOc1ccc(NC(=O)CN(C)C(=O)c2cc(-c3ccncc3)nc3ccccc23)cc1OCC	i	i	0.66	i	i	i	nt	nt	nt
CC(C)Cn1c(-c2ccco2)nc2c(c(=O)c3ccccc3n2C)c1=O	i	i	0.03	i	i	i	nt	nt	nt
COc1cccc(CC2(CO)CCCN(Cc3ccc(C)s3)C2)c1 (stereo unspecified)	i	i	-2	i	i	i	nt	nt	nt
Cc1ccc(C)c(N(Cc2cc3ccc(C)cc3[nH]c2=O)C(=O)c2ccco2)c1	i	i	0.27	i	i	i	i	i	i
O=C(NCCO)c1ccc2nc(-c3ccco3)c(-c3ccco3)nc2c1	i	i	0.4	i	i	i	nt	nt	nt
O=C1c2[nH]nc(-c3ccccc3O)c2C(c2cccc(Cl)c2)N1Cc1ccco1 (stereo unspecified)	8.1*	i	1.9	i	i	i	25%*	i	i
OC(CNCc1ccccc1)COCc1ccc(Cl)cc1 (stereo unspecified)	i	i	-9.2	i	i	i	nt	nt	nt

Screening results from PubChem.
